Measurements: ChEMBL document CHEMBL1155178, “Reactivity of isothiazolones and isothiazolone-1-oxides in the inhibition of the PCAF histone acetyltransferase” (Eur J Med Chem, 2009)

Columns and labels:
HepG2 = experiment: Growth inhibition of human HepG2 cells after 48 hrs by crystal violet assay; format: functional, cell-based; conditions: HepG2, 48 h
Outline: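 HEP G2 liver cancer cells grown in DMEM with 10% heat-inactivated FBS, penicillin and streptomycin at 37 °C, 5% CO2. Seeded at 5000 cells/well, grown 24 h, then exposed to inhibitors for 48 h. Fixed and stained with 1% crystal violet in 70% ethanol for 30 min, water-washed, solubilized in 1% SDS, read at 550 nm. Cell-free blank subtracted; untreated growth set to 100%. Each concentration tested 8-fold.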

[1] = target: Histone acetyltransferase KAT2B (Homo sapiens, UniProt Q92831); experiment: Inhibition of human recombinant histone acetyltransferase PCAF assessed as CoA-SH activity preincubated for 15 mins by CPM fluorescent assay
[2] = Octanol-water partition coefficient, log P by HPLC analysis; format: physicochemical
Outline: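 log P determined from the analyte's peak area in each of the two layers.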

Chain of Histone acetyltransferase KAT2B (Q92831 whole entry): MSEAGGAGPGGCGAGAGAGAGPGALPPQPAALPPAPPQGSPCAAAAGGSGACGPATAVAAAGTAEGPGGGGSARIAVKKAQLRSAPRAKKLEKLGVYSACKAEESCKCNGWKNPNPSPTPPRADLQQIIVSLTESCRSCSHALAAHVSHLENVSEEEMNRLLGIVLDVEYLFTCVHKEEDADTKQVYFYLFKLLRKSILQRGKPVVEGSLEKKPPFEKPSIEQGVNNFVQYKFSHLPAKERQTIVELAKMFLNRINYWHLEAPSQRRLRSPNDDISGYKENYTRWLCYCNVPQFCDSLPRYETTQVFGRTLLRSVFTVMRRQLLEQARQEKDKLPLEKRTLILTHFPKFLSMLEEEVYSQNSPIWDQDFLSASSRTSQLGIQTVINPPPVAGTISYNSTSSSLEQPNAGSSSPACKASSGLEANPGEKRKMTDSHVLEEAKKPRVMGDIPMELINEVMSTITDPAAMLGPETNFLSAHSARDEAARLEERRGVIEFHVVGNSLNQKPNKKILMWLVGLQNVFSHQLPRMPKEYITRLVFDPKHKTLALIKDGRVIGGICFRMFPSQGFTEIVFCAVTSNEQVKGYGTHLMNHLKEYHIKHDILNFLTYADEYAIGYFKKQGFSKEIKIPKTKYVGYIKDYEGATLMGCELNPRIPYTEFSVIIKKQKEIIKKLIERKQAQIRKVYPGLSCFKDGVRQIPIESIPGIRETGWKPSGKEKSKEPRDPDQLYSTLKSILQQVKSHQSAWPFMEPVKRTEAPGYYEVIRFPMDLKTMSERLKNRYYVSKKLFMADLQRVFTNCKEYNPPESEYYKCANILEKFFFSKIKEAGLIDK

IC50 (HepG2) | IC50 [1] | logP [2] | SMILES
12 µM | – | – | CCn1sc(Cl)cc1=O
16 µM | 2.6 µM | – | COC(=O)CCn1sc(Cl)c(Cl)c1=O
> 100 µM | > 10 µM | – | CCCCCCCCCCCCSc1cc(=O)n(CCC(=O)OC)[s+]1[O-] (stereo unspecified)
> 100 µM | > 10 µM | – | CCn1c(=O)cc(Cl)[s+]1[O-] (stereo unspecified)
> 100 µM | > 10 µM | – | COC(=O)CCn1c(=O)c(Cl)c(Cl)[s+]1[O-] (stereo unspecified)
24 µM | – | 0.69 | COC(=O)CCn1sc(Cl)cc1=O
> 50 µM | > 10 µM | – | CCCCCCCCCCCCSc1cc(=O)n(C(C)(C)C)[s+]1[O-] (stereo unspecified)
8.6 µM | > 10 µM | – | COC(=O)CCn1sc(Cl)c(C)c1=O
9.1 µM | > 10 µM | – | CCn1sc(Cl)c(C)c1=O
27 µM | > 10 µM | – | CC(C)(C)n1c(=O)cc(Cl)[s+]1[O-] (stereo unspecified)
> 100 µM | > 10 µM | – | CCCCCCCCCCCCSc1c(Cl)c(=O)n(CCC(=O)OC)[s+]1[O-] (stereo unspecified)
> 100 µM | > 10 µM | – | COC(=O)CCn1c(=O)c(C)c(Cl)[s+]1[O-] (stereo unspecified)
> 100 µM | > 10 µM | – | CCn1c(=O)c(Cl)c(Cl)[s+]1[O-] (stereo unspecified)
> 100 µM | > 10 µM | – | CCn1c(=O)c(C)c(Cl)[s+]1[O-] (stereo unspecified)
12 µM | 2.4 µM | – | CCn1sc(Cl)c(Cl)c1=O
> 100 µM | – | 0.08 | COC(=O)CCn1c(=O)cc(Cl)[s+]1[O-] (stereo unspecified)
